According to paper PMC5474308 (Biochimica et biophysica acta, 2015):
Like-named read-outs stand apart in the source and are kept apart here. Ends that are not written are not given here.

Legend:
[1] = test system: PAK2 (pT402) in pancreatic acini; test: Effect of post-receptor stimulants on T402 PAK2 phosphorylation; assay type: cell-based, rat; settings: 1 μM each, 5 min
[2] = test system: PAK2 (pT402) in pancreatic acini; assay type: cell-based, rat
[3] = test system: rat pancreatic acinar cells (amylase release); test: Effect of PAK2 inhibition on amylase release; assay type: cell-based; settings: for Amylase secretion (% total), inhibitor with CCK 0.01 nM: 40 μM inhibitor/analogue + CCK 0.01 nM, CCK alone 11.9 ± 2.2; for Amylase secretion (% total), inhibitor with CCK 0.01 nM / Amylase secretion (% total), inhibitor with CCK 0.1 nM / Amylase secretion (% total), inhibitor with bombesin / Amylase secretion (% total), inhibitor without secretagogue / Amylase secretion (% total), no inhibitor: 30 min; for Amylase secretion (% total), inhibitor with CCK 0.1 nM: 40 μM inhibitor/analogue + CCK 0.1 nM, CCK alone 15.7 ± 0.4; for Amylase secretion (% total), inhibitor with bombesin: 40 μM inhibitor/analogue + bombesin 10 nM, bombesin alone 15.2 ± 0.8; for Amylase secretion (% total), inhibitor without secretagogue: 40 μM inhibitor/analogue, no secretagogue; for Amylase secretion (% total), no inhibitor: 5–10 experiments, untreated 3.8 ± 0.3, p<0.05 vs control
In short: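 Secretagogues were CCK (0.01 or 0.1 nM) or bombesin (10 nM). Amylase released over a 30 min incubation was measured with Phadebas reagent and expressed as % of total cellular amylase. Means of 5–10 experiments.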

[4] = test system: ERK1/2 (p42/44) in pancreatic acini; test: Effect of PAK2 inhibition on ERK1/2; assay type: cell-based, rat
[5] = test system: PAK2 (pT402) in pancreatic acini; assay type: cell-based, rat; settings: for PAK2 inhibition: IPA-3 40 μM, 15 min
[6] = test system: PAK2 (pT402) in pancreatic acini; test: PAK2 T402 phosphorylation after stimulation by secretagogues and growth factors; assay type: cell-based, rat; settings: for PAK2 activation (abstract, words): rat pancreatic acini; for effect on phosphorylation of (T402) PAK2: VIP 10 nM, secretin 10 nM, endothelin 1 10 nM, 1 min; for T402 PAK2 phosphorylation by growth factors, % of control: EGF 10 nM 5 min, bFGF 100 ng/ml 5 min, PDGF 100 ng/ml 10 min (p<0.05), insulin 1 μM 10 min (p=0.08), 5 independent experiments; for effect of growth factors on PAK2 threonine 402 phosphorylation: IGF-1 100 nM 10 min, HGF 1 nM 10 min, insulin 1 μM 10 min
[7] = test system: PAK2 (pT402) in pancreatic acini; test: Time course of CCK and EGF stimulation of PAK2 T402 phosphorylation; assay type: cell-based, rat; settings: for T402 PAK2 phosphorylation at 1 minute: 1 min; for T402 PAK2 phosphorylation at 1 minute / duration of increase in phospho-T402 PAK2 / time of maximum T402 PAK2 phosphorylation: CCK 100 nM or EGF 10 nM
[8] = test system: PAK2 (pT402) in pancreatic acini; test: Dose-response effect of CCK and CCK-JMV on T402 PAK2 phosphorylation; assay type: cell-based, rat; settings: 3 min
In short: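 Rat pancreatic acini were dispersed by collagenase and pre-incubated 2 h at 37 °C in HEPES-buffered (pH 7.45) standard incubation solution. They were then exposed for 3 min to graded concentrations of CCK or the test peptide, and lysed. Read-out was pT402 PAK2 western blot with total PAK2 as loading control, by chemiluminescence densitometry. Values are % of 100 nM CCK response; n=5; EC50 by curve fitting.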

[9] = test system: CCK1 / CCK2 receptors in pancreatic acini (pT402 PAK2); assay type: cell-based, rat; settings: gastrin (CCKB agonist) 10 nM, A71378 (CCKA receptor agonist) 30 nM, 1 min

Q: Which “effect on PAK2 phosphorylation” value [1] does the source give for `CNc1ccc2oc(C[C@H]3O[C@@]4(CC[C@H]3C)O[C@H]([C@H](C)C(=O)c3ccc[nH]3)[C@H](C)C[C@H]4C)nc2c1C(=O)O` [A23187] here?
A: have no effect on PAK2

Q: With `CN(C)CCCn1cc(C2=C(c3c[nH]c4ccccc34)C(=O)NC2=O)c2ccccc21` [GFX] as the compound, how does the “TPA-induced pT402 PAK2 phosphorylation after pretreatment” value ([2]; pretreatment GF109203X 5 μM 1 h, then TPA 1 μM 5 min, TPA alone 319±45) read?
A: 100±26 % of control

Q: What does the source list for `Oc1ccc2ccccc2c1SSc1c(O)ccc2ccccc12` [IPA-3, 1,1′-Dithiodi-2-naphthtol]?
A: reduction of bombesin-induced increase in amylase release ([3]; 40 μM IPA3, bombesin 10 nM): 55 % of the maximal bombesin-induced stimulation; reduction of CCK-induced increase in amylase release ([3]; 40 μM IPA3, both concentrations of CCK (0.01, 0.1 nM)): 63 % of maximal CCK stimulation; Amylase secretion (% total), inhibitor with CCK 0.01 nM [3]: 7.5 ± 1.3ˆ % total; Amylase secretion (% total), inhibitor with CCK 0.1 nM [3]: 9.6 ± 0.6ˆ % total; Amylase secretion (% total), inhibitor with bombesin [3]: 10.3± 0.9ˆ % total; Amylase secretion (% total), inhibitor without secretagogue [3]: 5.2 ± 0.5 % total; effect on amylase release induced by CCK or bombesin (abstract, words) ([3]; rat pancreatic acini): reduced; CCK induced phosphorylation of p42/44 with inhibitor ([4]; IPA-3 40 μM, then CCK 0.3 nM, p<0.05): 64±4 % of CCK 0.3 nM alone; effect on CCK-induced ERK1/2 activation (abstract, words) ([4]; rat pancreatic acini): reduced; PAK2 inhibition [5]: 70%; PAK2 inhibition ([5]; listed as IPA3): approximately 70%; basal pT402 PAK2 phosphorylation with inhibitor ([5]; PP2 10 μM 1 h or IPA-3 40 μM 15 min, no stimulant): 32±6 % of control; effect on CCK-activation of PAK2 (abstract, words) ([5]; rat pancreatic acini): partially inhibited

Q: Which results are given for `Oc1ccc2cc(SSc3ccc4cc(O)ccc4c3)ccc2c1` [Pir 3,5, 6,6′-Dithiodi-2-naphthtol]?
A: Amylase secretion (% total), inhibitor with CCK 0.01 nM [3]: 12.6 ± 0.8 % total; Amylase secretion (% total), inhibitor with CCK 0.1 nM [3]: 14.7± 1.0 % total; Amylase secretion (% total), inhibitor with bombesin [3]: 14.4 ± 1.2 % total; Amylase secretion (% total), inhibitor without secretagogue [3]: 4.3 ± 0.9 % total; effect on stimulated enzyme secretion ([3]; Pir3,5 40 μM, CCK or bombesin): had no effect on stimulated enzyme secretion

Q: `CCCCCCCCCCCCCC(=O)O[C@@H]1[C@@H](C)[C@@]2(O)[C@@H](C=C(CO)C[C@]3(O)C(=O)C(C)=C[C@@H]23)[C@@H]2C(C)(C)[C@]12OC(C)=O` [TPA, 12-O-tetradecanoylphorbol-13-acetate] was tested. Which “PAK2 activation (abstract, words)” value [6] did it give?
A: activated

Q: How did the “PAK2 activation (abstract, words)” value [6] turn out when `C[N+](C)(C)CCOC(N)=O` [carbachol] was run?
A: activated

Q: Which results are given for “COOH-terminal octapeptide of cholecystokinin [CCK]”?
A: increase in amylase release ([3]; 0.01 nM CCK): 313±57%; increase in amylase release ([3]; 0.1 nM CCK): 413±11%; Amylase secretion (% total), no inhibitor ([3]; CCK 0.01 nM): 11.9 ± 2.2 % total; Amylase secretion (% total), no inhibitor ([3]; CCK 0.1 nM): 15.7 ± 0.4 % total; T402 PAK2 phosphorylation at 1 minute ([7]; mean ± S.E. of 5 experiments): 275±17 % of control; T402 PAK2 phosphorylation at 3 min ([7]; 3 min, CCK 100 nM, mean ± S.E. of 5 experiments, p<0.05): 298±26 % of control; duration of increase in phospho-T402 PAK2 [7]: over 15 min; time of maximum T402 PAK2 phosphorylation [7]: 3 min; subsequent partial decrease of PAK2 activation after rapid increase ([7]; CCK 100 nM, sustained over time): 40%; maximal stimulation of T402 PAK2 phosphorylation ([8]; 100 nM CCK): 452±70 % of control; concentration at which increase in T402 PAK2 phosphorylation is detectable [8]: 10 pM; concentration of maximal stimulation of T402 PAK2 phosphorylation [8]: 100 nM; PAK2 activation (abstract, words) [6]: activated; PKC-independent activation of PAK2 that was also PLC-independent ([2]; CCK1 receptor stimulation): 40%

Q: With “Endothelin-1: interacts with ET-1 and ET-3 receptors in the pancreatic acinar cell (CSCSSLMDKECVYFCHLDIIW; ends and bridges not checked; cysteine pairing not given here; UniProt P05305 53-73, looked up)” as the compound, how does the “effect on phosphorylation of (T402) PAK2” value [6] read?
A: did not produce any effect upon T402 PAK2 phosphorylation

Q: Which “T402 PAK2 phosphorylation at 1 minute” value ([7]; mean ± S.E. of 5 experiments) does the source give for Epidermal growth factor [EGF] here?
A: 300±30 % of control

Q: And the “duration of increase in phospho-T402 PAK2” value [7]?
A: ≤ 3 min

Q: What about the “time of maximum T402 PAK2 phosphorylation” value [7] of the same compound?
A: 1 min

Q: And the “T402 PAK2 phosphorylation by growth factors, % of control” value [6]?
A: 195±28 of control

Q: What about the “PAK2 activation (abstract, words)” value [6] of the same compound?
A: activated

Q: Which results are given for Insulin: pancreatic growth factor?
A: T402 PAK2 phosphorylation by growth factors, % of control [6]: 210±44 of control; effect of growth factors on PAK2 threonine 402 phosphorylation [6]: did not quite reach statistical significance

Q: Which results are given for basic fibroblast growth factor [bFGF]?
A: T402 PAK2 phosphorylation by growth factors, % of control [6]: 228±37 of control; PAK2 activation (abstract, words) [6]: activated

Q: How did the “Amylase secretion (% total), no inhibitor” value ([3]; bombesin 10 nM) turn out when “bombesin: pancreatic secretagogue that activates phospholipase C” was run?
A: 15.2 ± 0.8 % total

Q: And the “PAK2 activation (abstract, words)” value [6]?
A: activated

Q: Which “effect of selective receptor agonist on pT402 PAK2 phosphorylation” value [9] does the source give for gastrin here?
A: did not produce any increase in pT402 PAK2 phosphorylation

Q: Which “effect of growth factors on PAK2 threonine 402 phosphorylation” value [6] does the source give for hepatocyte growth factor [HGF] here?
A: had no effect

Q: How did the “effect of growth factors on PAK2 threonine 402 phosphorylation” value [6] turn out when insulin-like growth factor 1 [IGF-1] was run?
A: had no effect

Q: Which “T402 PAK2 phosphorylation by growth factors, % of control” value [6] does the source give for platelet-derived growth factor [PDGF] here?
A: 240±44 of control

Q: And the “PAK2 activation (abstract, words)” value [6]?
A: activated

Q: For “secretin: gastrointestinal hormone activating adenylate cyclase”, which “effect on phosphorylation of (T402) PAK2” value [6] is on record?
A: did not increase phosphorylation of (T402) PAK2

Q: “vasoactive intestinal peptide (HSDAVFTDNYTRLRKQMAVKKYLNSILN; ends and bridges not checked; UniProt P01282 125-152, looked up) [VIP]” was tested. Which “effect on phosphorylation of (T402) PAK2” value [6] did it give?
A: did not increase phosphorylation of (T402) PAK2
